According to ChEMBL document CHEMBL4325889, “Natural products hybrids: 3,5,4'-Trimethoxystilbene-5,6,7-trimethoxyflavone chimeric analogs as potential cytotoxic agents against diverse human cancer cells” (Eur J Med Chem, 2019):

Assays:
Assay type in all cases: functional
NCI-H322M = assay: Growth inhibition of human NCI-H322M cells at 10 uM after 48 hrs by SRB assay relative to control; conditions: read-out: GI
Summary of the method: (§1)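 Screened at the National Cancer Institute by the standard NCI protocol using the sulforhodamine B assay, which measures cellular protein. Single dose of 10 µM. Result is percent growth inhibition; values above 100% mean cell number fell below the initial population. Values are the average of duplicates.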

UO-31 = assay: Growth inhibition of human UO31 cells at 10 uM after 48 hrs by SRB assay relative to control; conditions: UO-31, 48 h, read-out: GI
Summary of the method: (§2)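 NCI screen against its human cancer cell line panel by the standard NCI protocol, SRB protein stain. Single dose of 10 μM. Percent growth inhibition versus control; values above 100% mean the cell population fell below the starting number. Each value is the mean of duplicates.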

SF-539 = assay: Growth inhibition of human SF539 cells at 10 uM after 48 hrs by SRB assay relative to control; conditions: SF-539, 48 h, read-out: GI; summary of the method: as §1
Hs-578T = assay: Growth inhibition of human Hs 578T cells at 10 uM after 48 hrs by SRB assay relative to control; conditions: read-out: GI; summary of the method: as §1
MDA-MB-435 = assay: Growth inhibition of human MDA-MB-435 cells at 10 uM after 48 hrs by SRB assay relative to control; conditions: MDA-MB-435, 48 h, read-out: GI; summary of the method: as §1
COLO 205 = assay: Growth inhibition of human COLO205 cells at 10 uM after 48 hrs by SRB assay relative to control; conditions: COLO 205, 48 h, read-out: GI; summary of the method: as §1
HCT-116 = assay: Growth inhibition of human HCT116 cells at 10 uM after 48 hrs by SRB assay relative to control; conditions: HCT-116, 48 h, read-out: GI; summary of the method: as §1
HL-60(TB) = assay: Growth inhibition of human HL-60(TB) cells at 10 uM after 48 hrs by SRB assay relative to control; conditions: HL-60, 48 h, read-out: GI
Summary of the method: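 Run at NCI under its standard single-dose protocol against a leukemia cell panel. Cells were exposed to 10 µM; growth was read by sulforhodamine B staining of cellular protein and expressed as % growth inhibition versus untreated control. Values above 100% mean the cell population fell below the starting count (cytocidal). Each value is the average of duplicates.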

HT-29 = assay: Growth inhibition of human HT-29 cells at 10 uM after 48 hrs by SRB assay relative to control; conditions: HT-29, 48 h, read-out: GI; summary of the method: as §1
SNB-75 = assay: Growth inhibition of human SNB75 cells at 10 uM after 48 hrs by SRB assay relative to control; conditions: SNB-75, 48 h, read-out: GI; summary of the method: as §2
SN12C = assay: Growth inhibition of human SN12C cells at 10 uM after 48 hrs by SRB assay relative to control; conditions: read-out: GI; summary of the method: as §1
HOP-92 = assay: Growth inhibition of human HOP92 cells at 10 uM after 48 hrs by SRB assay relative to control; conditions: HOP-92, 48 h, read-out: GI; summary of the method: as §1
OVCAR-3 = assay: Growth inhibition of human OVCAR3 cells at 10 uM after 48 hrs by SRB assay relative to control; conditions: OVCAR-3, 48 h, read-out: GI; summary of the method: as §1
SF-295 = assay: Growth inhibition of human SF295 cells at 10 uM after 48 hrs by SRB assay relative to control; conditions: SF-295, 48 h, read-out: GI; summary of the method: as §1
DU-145 = assay: Growth inhibition of human DU145 cells at 10 uM after 48 hrs by SRB assay relative to control; conditions: DU-145, 48 h, read-out: GI; summary of the method: as §1
HCC 2998 = assay: Growth inhibition of human HCC2998 cells at 10 uM after 48 hrs by SRB assay relative to control; conditions: HCC 2998, 48 h, read-out: GI; summary of the method: as §1
SK-MEL-28 = assay: Growth inhibition of human SK-MEL-28 cells at 10 uM after 48 hrs by SRB assay relative to control; conditions: SK-MEL-28, 48 h, read-out: GI; summary of the method: as §1
NCI/ADR-RES = assay: Growth inhibition of human NCI/ADR-RES cells at 10 uM after 48 hrs by SRB assay relative to control; conditions: read-out: GI; summary of the method: as §1
K562 = assay: Growth inhibition of human K562 cells at 10 uM after 48 hrs by SRB assay relative to control; conditions: K562, 48 h, read-out: GI; summary of the method: as §1
MCF7 = assay: Growth inhibition of human MCF7 cells at 10 uM after 48 hrs by SRB assay relative to control; conditions: MCF7, 48 h, read-out: GI; summary of the method: as §1
RPMI-8226 = assay: Growth inhibition of human RPMI8226 cells at 10 uM after 48 hrs by SRB assay relative to control; conditions: RPMI-8226, 48 h, read-out: GI; summary of the method: as §1
U-251 = assay: Growth inhibition of human U251 cells at 10 uM after 48 hrs by SRB assay relative to control; conditions: U-251, 48 h, read-out: GI; summary of the method: as §2
SK-MEL-5 = assay: Growth inhibition of human SK-MEL-5 cells at 10 uM after 48 hrs by SRB assay relative to control; conditions: SK-MEL-5, 48 h, read-out: GI; summary of the method: as §1
OVCAR-4 = assay: Growth inhibition of human OVCAR4 cells at 10 uM after 48 hrs by SRB assay relative to control; conditions: OVCAR-4, 48 h, read-out: GI; summary of the method: as §1
SNB-19 = assay: Growth inhibition of human SNB19 cells at 10 uM after 48 hrs by SRB assay relative to control; conditions: SNB-19, 48 h, read-out: GI; summary of the method: as §2
Malme-3M = assay: Growth inhibition of human MALME-3M cells at 10 uM after 48 hrs by SRB assay relative to control; conditions: read-out: GI; summary of the method: as §1
NCI-H23 = assay: Growth inhibition of human NCI-H23 cells at 10 uM after 48 hrs by SRB assay relative to control; conditions: NCI-H23, 48 h, read-out: GI; summary of the method: as §1
CAKI-1 = assay: Growth inhibition of human Caki1 cells at 10 uM after 48 hrs by SRB assay relative to control; conditions: CAKI-1, 48 h, read-out: GI; summary of the method: as §1
UACC-62 = assay: Growth inhibition of human UACC62 cells at 10 uM after 48 hrs by SRB assay relative to control; conditions: UACC-62, 48 h, read-out: GI; summary of the method: as §2
UACC-257 = assay: Growth inhibition of human UACC257 cells at 10 uM after 48 hrs by SRB assay relative to control; conditions: UACC-257, 48 h, read-out: GI; summary of the method: as §2
IGROV-1 = assay: Growth inhibition of human IGROV1 cells at 10 uM after 48 hrs by SRB assay relative to control; conditions: IGROV-1, 48 h, read-out: GI; summary of the method: as §1
CCRF-CEM = assay: Growth inhibition of human CCRF-CEM cells at 10 uM after 48 hrs by SRB assay relative to control; conditions: read-out: GI; summary of the method: as §1
HOP-62 = assay: Growth inhibition of human HOP62 cells at 10 uM after 48 hrs by SRB assay relative to control; conditions: HOP-62, 48 h, read-out: GI; summary of the method: as §1

SMILES	inhibition of growth at 10 µM (NCI-H322M)	inhibition of growth at 10 µM (UO-31)	inhibition of growth at 10 µM (SF-539)	inhibition of growth at 10 µM (Hs-578T)	inhibition of growth at 10 µM (MDA-MB-435)	inhibition of growth at 10 µM (COLO 205)	inhibition of growth at 10 µM (HCT-116)	inhibition of growth at 10 µM (HL-60(TB))	inhibition of growth at 10 µM (HT-29)	inhibition of growth at 10 µM (SNB-75)	inhibition of growth at 10 µM (SN12C)	inhibition of growth at 10 µM (HOP-92)	inhibition of growth at 10 µM (OVCAR-3)	inhibition of growth at 10 µM (SF-295)	inhibition of growth at 10 µM (DU-145)	inhibition of growth at 10 µM (HCC 2998)	inhibition of growth at 10 µM (SK-MEL-28)	inhibition of growth at 10 µM (NCI/ADR-RES)	inhibition of growth at 10 µM (K562)	inhibition of growth at 10 µM (MCF7)	also measured
COc1ccc(NC(=O)c2cccc(-c3cc(=O)c4c(O)c(OC)c(OC)cc4o3)c2)cc1	0.54%	6.6%	43.9%	43.9%	-5.05%	2.39%	29.5%	-29.7%	12.3%	105%	15.7%	76.4%	49.4%	-3.77%	3.06%	-1.16%	-4.12%	14.7%	8.23%	6.72%	inhibition of growth at 10 µM (RPMI-8226): 7.48%; inhibition of growth at 10 µM (U-251): 26.8%; inhibition of growth at 10 µM (SK-MEL-5): 8.61%; inhibition of growth at 10 µM (OVCAR-4): 2.54%; inhibition of growth at 10 µM (SNB-19): 38.4%; inhibition of growth at 10 µM (Malme-3M): 19.4%; inhibition of growth at 10 µM (NCI-H23): 8.74%; inhibition of growth at 10 µM (CAKI-1): 6.41%; inhibition of growth at 10 µM (UACC-62): 18.9%; inhibition of growth at 10 µM (UACC-257): 20.8%; inhibition of growth at 10 µM (IGROV-1): 4.86%; inhibition of growth at 10 µM (CCRF-CEM): 16%; inhibition of growth at 10 µM (HOP-62): 27.8%
COc1ccc(C(=O)Nc2cccc(-c3cc(=O)c4c(O)c(OC)c(OC)cc4o3)c2)cc1	8.16%	4.63%	15.3%	25.8%	5.59%	-7.69%	30.2%	15.4%	1.12%	32.5%	25.7%	42.3%	-0.49%	20.6%	5.4%	19.4%	9.4%	13.3%	11.9%	9.78%	inhibition of growth at 10 µM (RPMI-8226): 25.2%; inhibition of growth at 10 µM (U-251): 28.9%; inhibition of growth at 10 µM (SK-MEL-5): 16.2%; inhibition of growth at 10 µM (OVCAR-4): 4.66%; inhibition of growth at 10 µM (SNB-19): 34.1%; inhibition of growth at 10 µM (Malme-3M): 0.28%; inhibition of growth at 10 µM (NCI-H23): 15.7%; inhibition of growth at 10 µM (CAKI-1): 20%; inhibition of growth at 10 µM (UACC-62): 33.7%; inhibition of growth at 10 µM (UACC-257): 13.6%; inhibition of growth at 10 µM (IGROV-1): 2.38%; inhibition of growth at 10 µM (CCRF-CEM): 11.9%; inhibition of growth at 10 µM (HOP-62): 30.2%
